Source: PubChem BioAssay
Compounds with a hit are over-represented: about 3.9% of the library has one in this group of screens.
TAAR1 agonist – human TAAR1 agonists, primary screen, Fluo-8 calcium fluorescence, CHO RD-HGA16 cells. vehicle wells 0%, saturating PEA agonist 100%. AID 624467, 2012. activation, % at 3 µM. 0.99% of 360,000 active. Trace amine-associated receptor 1 (Homo sapiens), Q96RJ0;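 active = activation above the mean activation of all test compounds in the run plus 3 SD, cut at about 38% in these data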
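Signal – calcium-sensitive Fluo-8 signal, excitation 470-495, emission 515-575 nm · System – RD-HGA16 (CHO) cells co-expressing Gα16 and hTAAR1 · Incubation – 17-24 h seeding, 75 min 37 °C dye, 30 min RT · Compound dosing – 3 µM single concentration · Repeats – no replicates (n 1)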
CHRM1 antagonist – human M1 muscarinic receptor antagonists, primary screen, CHO-K1 cells, Fluo-8 calcium fluorescence, 1536-well; Muscarinic acetylcholine receptor M1 (Homo sapiens), P11229; 1.3% of 360,000 active; CHO-K1 hM1, ACh EC80 antagonist; inhibition, % at 3 µM; AID 588852, 2011;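 active = percent inhibition above its own plate's cutoff, namely the mean of that plate's compound wells plus 3 SD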;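 note: peak over basal fluorescence ratio during 140 s after agonist addition; 0% = ACh EC80 plus DMSO and 100% = DMSO alone without agonist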
M1 ag – human M1 muscarinic receptor agonists, primary screen, Fluo-8 calcium fluorescence, CHO-K1 cells, HTS; Muscarinic acetylcholine receptor M1 (Homo sapiens), P11229; 0.33% of 360,000 active; activation, % at 3 µM; CHO-K1 hM1, agonist mode; 0% DMSO, 100% acetylcholine EC100;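 active = activation above the run's mean compound activation plus 3 SD, cut at about 16% in these data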;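 note: peak over basal fluorescence ratio within a 140 s kinetic read after compound addition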
TAAR1 antag – human TAAR1 antagonists, primary screen, Fluo-8 calcium fluorescence, CHO RD-HGA16 cells | Trace amine-associated receptor 1 (Homo sapiens), Q96RJ0 | antagonist | inhibition, % at 3 µM | 1.5% of 360,000 active;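 active = inhibition above a per-plate cutoff, the mean inhibition of test compounds on that plate plus 3 SD, cut at about 49% in these data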;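 note: 0% = DMSO plus EC80 beta-PEA response and 100% = DMSO alone without agonist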
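System: RD-HGA16 CHO cells with stable hTAAR1 and Gα16 | Probe or stimulus: EC80 β-phenethylamine stimulus | Dosing: 3 µM, single point | Times: Dye loading 75 min at 37 °C, then 30 min room temperature | Measured by: Fluo-8 calcium-sensitive fluorescence | Read-out basis: % inhibition of agonist calcium response | Replicates: n of 1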
m5-HT2A agonist – mouse Htr2a agonists via beta-arrestin recruitment, primary screen, cell-based, luminescence; 5-hydroxytryptamine receptor 2A (Mus musculus), P35363; CHO-K1 mHTR2A beta-arrestin complementation; percent of 30 µM serotonin response; activation, % at 7.6 µM; 0.66% of 360,000 active; AID 624169, 2012;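 active = activation above a run cutoff, the mean activation of all tested compounds plus 3 SD, cut at about 14% in these data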;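 note: 0% = plate median of compound wells and 100% = 30 µM serotonin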
Target sequence (P35363 whole entry, looked up): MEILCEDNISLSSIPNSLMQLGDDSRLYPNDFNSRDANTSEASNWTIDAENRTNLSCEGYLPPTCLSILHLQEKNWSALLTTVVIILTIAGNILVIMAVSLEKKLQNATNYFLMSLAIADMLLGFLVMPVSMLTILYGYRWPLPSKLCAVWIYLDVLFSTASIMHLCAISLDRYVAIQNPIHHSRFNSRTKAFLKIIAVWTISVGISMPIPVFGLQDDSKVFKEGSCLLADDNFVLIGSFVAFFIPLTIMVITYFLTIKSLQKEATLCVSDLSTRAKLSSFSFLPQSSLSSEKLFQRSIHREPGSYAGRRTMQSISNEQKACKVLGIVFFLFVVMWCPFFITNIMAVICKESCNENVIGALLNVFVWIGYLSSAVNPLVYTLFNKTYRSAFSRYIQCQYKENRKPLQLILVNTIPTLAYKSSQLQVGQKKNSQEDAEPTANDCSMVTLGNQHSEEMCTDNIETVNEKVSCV
M1 PAM – human M1 muscarinic receptor positive allosteric modulators, primary screen, CHO-K1 cells, Fluo-8 calcium fluorescence, 1536-well; Muscarinic acetylcholine receptor M1 (Homo sapiens), P11229; CHO-K1 hM1, ACh EC20; 0% = ACh EC20, 100% = maximal ACh; activation, % at 3 µM; 0.088% of 360,000 active; AID 588819, 2011; in the data active = activation above about 19%, passing the limit was not always enough
* hit, by the source's call; . = not tested or not shown.

SMILES	TAAR1 agonist	CHRM1 antagonist	M1 ag	TAAR1 antag	m5-HT2A agonist	M1 PAM
CCOC(=O)CC/C(C)=N\N=C1\SC(CC(=O)O)C(=O)N1c1ccccc1 (stereo unspecified)	0	-6	-5	-9	0	3
COC(=O)C1=C(C)N(c2ccc(C)c(C)c2)/C(=C/c2ccco2)C1=O	.	-2	-6	.	18*	4
CN(C)C(CNc1ncnc2sc3c(c12)CCCCC3)c1ccco1 (stereo unspecified)	3	17	-7	-13	-2	-15
O=C(Nc1ccon1)c1ccc(S(=O)(=O)N2CCOCC2)cc1	0	-10	0	-19	1	10
CC(=O)OCC(=O)[C@@]12OC3(CCCC3)O[C@@H]1C[C@H]1[C@@H]3CCC4=CC(=O)C=C[C@]4(C)[C@@]3(F)[C@@H](O)C[C@@]12C	1	-25	4	-55	18*	14
COC(=O)C1CCN(C(c2ccc(OC)c(OC)c2)c2sc3nc(C)nn3c2O)CC1 (stereo unspecified)	3	36*	1	-15	2	-8
c1ccc(CCN(Cc2ccccc2)Cc2nc(C3CC3)no2)cc1	38*	-2	-6	-5	-7	2
Cc1oc(-c2ccccc2Cl)nc1CS(=O)CC(=O)NCCc1ccccc1 (stereo unspecified)	38*	-13	-9	-14	1	11
Cc1nc2c(-c3ccc(Cl)cc3)c(C)[nH]n2c(=O)c1Cc1ccccc1	16	-5	-4	22	5	-11
COc1ccc(N=Nc2nc3cc(Br)c(Br)cc3n2C)c(OC)c1	10	0	0	6	8	0
Cc1cccc(CCN(C(=O)c2snc(C(N)=O)c2N)C(C(=O)NCC2CCCO2)c2ccc(F)cc2)c1 (stereo unspecified)	30	8	-2	59*	-2	-3
CCOC(=O)C1(CCOC)CCN(C(=O)c2ccc(CSC)o2)CC1	1	-15	-3	-28	5	7
COc1ccccc1NC(=O)COC(=O)C1=NN(c2ccccc2)C(=O)CC1	0	-9	4	-8	1	8
C/C(=N\NC(=O)CSc1nc(C)[nH]c1[N+](=O)[O-])c1ccc(F)cc1	0	-17	-1	-3	-4	11
O=C(O)c1ccc(N/N=C/c2cc(Br)cs2)cc1	38*	6	-2	7	-2	-4
CCCC#CCN1CCN(C23CC4CC(CC(C4)C2)C3)CC1	2	47*	-11	-17	2	-25
OCCC1CN(C/C=C/c2ccco2)CCN1Cc1ccccc1 (stereo unspecified)	0	1	-7	-6	-3	-2
COc1ccc(CNC(=O)c2oc3ccc(S(=O)(=O)N4CCOCC4)cc3c2C)cc1	29	12	-1	51*	-7	-7
COc1ccc(CCNC(=O)c2ccc(CN3CCC(Cc4ccccc4)CC3)cc2)cc1OC	2	48*	-7	-7	1	-26
Cn1ccnc1SCC(=O)Nc1ccc(F)c([N+](=O)[O-])c1	7	-13	-5	-8	7	5
COCCOC(=O)c1c(C)nc(SCC(=O)Nc2cccc3ccccc23)c(C#N)c1-c1ccco1	2	17	-1	51*	-1	-5
O=C(Nc1ccc(Cl)c(Cl)c1)Nc1nnc(CSc2ccccc2)s1	2	-3	-4	-8	1	6
COc1ccc(NC(=O)Cc2coc3cc(C)ccc23)cn1	2	-7	-4	9	0	8
COc1ccccc1C(=O)NC(=O)COC(=O)Cn1cnc2c1c(=O)n(C)c(=O)n2C	4	-14	3	-19	6	11
C(#CCN1CCCC1)CC(c1ccccc1)c1ccccc1	27	100*	-13	-11	-3	-32
